Bioassay records: PubChem BioAssay, several laboratories
Shown are actives, neighbours in structure and some others; about 2.1% of the full set was active somewhere.
MEKK2 WT-MEK5 = raises or lowers MEK5 binding to wildtype human MEKK2 PB1 domain; Q9Y2U5; bead flow cytometry, Alexa488-MEK5 binding to MEKK2 WT; actives lie on both sides; binding response (% of control), % at 10 µM; 290,000 compounds, 1.1% hits; AID 1531; in the data active = binding response below about 67% or above about 130%
GSK3A inh = inhibitors of human GSK-3 alpha kinase; 320,000 compounds, 0.1% hits; P49840; inhibition, % at 10 µM; ADP-Glo luminescence, 60 min; AID 2650;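 active = more than half of replicates show inhibition above 20%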;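 note: GST-tagged GSK-3 alpha with peptide substrate and 25 µM ATP; 0% = DMSO neutral wells and 100% = GW8510 positive control wells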
GSK3beta inhib = inhibitors of human GSK3beta kinase; P49841; GST-GSK3beta kinase, ADP-Glo luminescence, 60 min; stronger effect = lower value; activity score (negative = inhibition), % at 10 µM; 300,000 compounds, 0.038% hits; AID 2097;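 active = more than half of replicate wells score below -50%, meaning over 50% inhibition versus plate controls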;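 note: 0% = median DMSO wells and -100% = median GW8510 positive control wells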
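Test system: GST-tagged human GSK3beta kinase, cell-free; evaluation: activity score scaled between in-plate DMSO and GW8510 controls; measured by: ADP-Glo luminescence; incubation: 60 min reaction, RT; benchmarks: DMSO and 20 µM GW8510; reagent: peptide substrate plus 25 µM ATP (final); medium: Tris/MgCl2 kinase buffer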
MEKK3 PB1 HTS = MEKK3-MEK5 PB1 interaction, increase or decrease; Q99759; bead-based flow cytometry, Alexa488-MEK5 binding to MEKK3; actives lie on both sides; 0 = blocked by unlabeled MEK5, 100 = vehicle; binding response (% of control), % at 10 µM; 290,000 compounds, 1.4% hits;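 active = binding response more than 3 SD above or below the average of its plate-row segment, actives on both sides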;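 note: Alexa488 bead fluorescence after subtracting the streptavidin-only scavenger bead signal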
MEKK2 mut-MEK5 = signal of MEK5 binding to mutant human MEKK2 PB1 domain; bead flow cytometry, Alexa488-MEK5 binding to MEKK2 mutant; percent response, % at 10 µM; 290,000 compounds, 0.35% hits; AID 1530; in the data active = percent response above about 24%, passing the limit was not always enough
STK33 kinase inh = blocks human STK33 kinase activity; purified STK33, MBP phosphorylation, ADP-Glo luminescence; 320,000 compounds, 0.073% hits; Q9BYT3; inhibition, % at 10 µM;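 active = inhibition at or above 25%, using the most active replicate where run in duplicate; inactive = inhibition below 25%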
Target sequence (Q9BYT3 whole entry, looked up): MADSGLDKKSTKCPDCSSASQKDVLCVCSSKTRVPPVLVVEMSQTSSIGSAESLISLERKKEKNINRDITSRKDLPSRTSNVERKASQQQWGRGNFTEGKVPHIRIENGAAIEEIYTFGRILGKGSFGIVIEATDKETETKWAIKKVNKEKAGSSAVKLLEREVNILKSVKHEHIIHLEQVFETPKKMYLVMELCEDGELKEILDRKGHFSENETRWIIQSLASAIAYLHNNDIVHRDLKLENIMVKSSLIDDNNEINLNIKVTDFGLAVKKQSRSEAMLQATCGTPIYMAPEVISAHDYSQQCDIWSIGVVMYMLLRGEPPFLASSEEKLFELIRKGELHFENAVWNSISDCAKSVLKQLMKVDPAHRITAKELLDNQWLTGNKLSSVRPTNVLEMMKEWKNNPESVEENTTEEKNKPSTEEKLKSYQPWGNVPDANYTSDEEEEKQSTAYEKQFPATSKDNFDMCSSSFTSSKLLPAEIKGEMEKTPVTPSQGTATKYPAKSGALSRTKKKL
MEKK2wt confirm = raises or lowers MEK5 binding to wildtype human MEKK2, retest; shares compounds with MEKK3 PB1 HTS; bead flow cytometry, Alexa488-MEK5 binding to MEKK2 WT; actives lie on both sides; binding response (% of control), % at 10 µM; 5,900 compounds, 2.4% hits; in the data active = binding response below about 16% or above about 210%; inactive = in between
MEKK2mut confirm = signal of MEK5 binding to mutant human MEKK2, retest; shares compounds with MEKK3 PB1 HTS; bead flow cytometry, Alexa488-MEK5 binding to MEKK2 mutant; percent response, % at 10 µM; AID 1893; 5,900 compounds, 2% hits; in the data active = percent response mostly above about 71%, no sharp cut-off; inactive = mostly below about 38%;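 note: higher means compound restores mutant binding toward wildtype level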
MEKK3 confirm = MEKK3-MEK5 PB1 inhibition, single concentration confirmation | shares compounds with MEKK3 PB1 HTS | bead flow cytometry, Alexa488-MEK5 binding to MEKK3; stronger effect = lower value | binding response (% of control), % at 10 µM | 5,900 compounds, 1.8% hits;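 active = binding response below 72% of control, or above a set upper limit, though filed actives all read lower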;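 note: 100% = DMSO only wells and 0% = binding blocked by excess unlabeled MEK5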
Numbers without * were called inactive; / = not tested or not shown; [ ] = remark or other dose.

SMILES	MEKK2 WT-MEK5	GSK3A inh	GSK3beta inhib	MEKK3 PB1 HTS	MEKK2 mut-MEK5	STK33 kinase inh	MEKK2wt confirm	MEKK2mut confirm	MEKK3 confirm
CN(C)P(=O)(C(Cl)=C(N1CCCCC1)N1CCCCC1)N(C)C	87.0	-4.4	-0.8	83.0	-12.0	-1.0	/	/	/
Cc1cccc(-n2c(-c3cccs3)nc3ccccc3c2=O)c1	100.0	-1.7	-1.9	130.0*	0.0	-1.5	98.0	-5.0	103.0
Cc1ccsc1-c1nc(CSCC(=O)N2CCC3(CC2)OCCO3)c(C)o1	115.0	-0.3	-0.3	123.0*	6.0	0.4	104.0	3.0	102.0
CC1C(c2cccs2)=[N+]([O-])C(C)(C(=O)c2cccs2)N1O (stereo not given)	102.0	-3.7	-0.8	99.0	-1.0	-2.1	/	/	/
COc1cc2[nH]c(=O)n(-c3cccc(Cl)c3)c(=O)c2cc1OC	108.0	5.8	0.9	105.0	9.0	1.4	/	/	/
CC(C)OP(=O)(OC(C)C)C(O)c1cccnc1 (stereo not given)	99.0	-2.5	1.6	113.0	0.0	0.4	/	/	/
COc1ccc(C(Nc2ccccc2)P(=O)(Oc2ccccc2)Oc2ccccc2)cc1 (stereo not given)	97.0	1.5	1.9	101.0	-3.0	0.2	/	/	/
Cc1cccc(C(O)(C(=O)NNC(=O)CN2CCN(C)CC2)c2cccc(C)c2)c1	98.0	7.6	-0.4	90.0	1.0	-1.1	/	/	/
Cc1nc2c(-c3ccccc3)c(C)nn2c(C)c1CCC(=O)N1CCC2(CC1)OCCO2	101.0	5.7	1.2	44.0*[inhibitor]	-29.0	1.4	106.0	0.0	100.0
C#CCN(C)C(C)Cc1ccccc1 (stereo not given)	61.0*[inhibitor]	2.4	2.1	69.0*[inhibitor]	3.0	-1.1	99.0	-6.0	100.0
Cc1[nH]c2ccccc2c1C1=CCNCC1	76.0	19.1	-2.0	113.0	144.0*	21.8	107.0	2.0	103.0
O=C(c1ccc(F)c([N+](=O)[O-])c1)N1CC2CC(C1)c1cccc(=O)n1C2 (stereo not given)	105.0	4.3	3.0	101.0	4.0	-1.3	/	/	/
Cc1ccc2c(c1)C1CN(C)CCC1N2C(=O)Nc1cccc(Cl)c1 (stereo not given)	127.0	11.6	-30.5	83.0	9.0	-1.8	/	/	/
CCOc1cccc(CNCCc2c(C)[nH]c3ccc(OC(F)(F)F)cc23)c1O	150.0*	1.0	-4.3	104.0	19.0	0.1	177.0	48.0	104.0
CC(C)OP(=O)(OC(C)C)C(O)c1ccc(Br)cc1 (stereo not given)	108.0	-1.7	0.0	149.0*	-1.0	0.1	105.0	2.0	104.0
CN=C(SCC(=O)c1cccc(Cl)c1)c1c(O)n(C)c(=O)n(C)c1=O	80.0	13.0	-14.8	75.0	-26.0	-1.3	/	/	/
Cc1cccnc1NC1=NCC(C)S1 (stereo not given)	104.0	-0.1	1.1	101.0	3.0	-1.9	/	/	/
CCCCNc1ccncc1S(=O)(=O)NC(=O)NC(C)C	100.0	0.3	-2.2	107.0	-3.0	-0.6	/	/	/
CC(=O)c1c(O)n(-c2cccc(Cl)c2)c(=O)[nH]c1=O (tested in a mixture with another compound)	108.0	-0.7	0.4	128.0*	27.0	-0.6	104.0	-4.0	103.0
CC/C(=N\NC(=O)Nc1ccccc1)c1c(O)n(Cc2ccccc2)c(=O)[nH]c1=O	118.0	-1.0	1.0	132.0*	27.0	-0.9	94.0	0.0	101.0
Cc1nc2cc(-c3cccc(F)c3)nn2c(C)c1CCC(=O)N1CCC2(CC1)OCCO2	102.0	-1.3	4.9	103.0	1.0	-1.9	/	/	/
COC(=O)C1=C(c2ccc(OC(F)(F)F)cc2)C[C@@H]2CC[C@H]1N2C(=O)NC1CCCCC1	/	-5.0	/	/	/	0.4	/	/	/
Cc1[nH]c2ccc(OC(F)(F)F)cc2c1CCNCc1ccc(Cl)cc1	174.0*	4.2	-2.8	101.0	37.0*	-1.2	195.0	43.0	106.0
Cc1cc(C)n(-c2ccc(NN=C(C#N)C#N)cc2)n1	43.0*[inhibitor]	-1.6	5.9	40.0*[inhibitor]	-57.0	3.0	94.0	-5.0	90.0
Cc1ccc(C(O)(C(=O)NNC(=O)CN2CCN(C)CC2)c2ccc(C)cc2)cc1	101.0	0.5	-0.6	67.0*[inhibitor]	0.0	-0.4	106.0	6.0	107.0
SMILES	MEKK2 WT-MEK5	GSK3A inh	GSK3beta inhib	MEKK3 PB1 HTS	MEKK2 mut-MEK5	STK33 kinase inh	MEKK2wt confirm	MEKK2mut confirm	MEKK3 confirm
CN(C)c1ccc(/C=C/c2cc[n+](C)c3ccccc23)cc1	/	/	/	70.0*[inhibitor]	-31.0	/	95.0	-4.0	87.0
N#CC(C#N)=NNc1ccc(-n2ccc(C(F)(F)F)n2)cc1	91.0	2.5	2.3	93.0	-6.0	2.9	/	/	/
CCC(=NCc1cccnc1)c1c(O)n(Cc2ccccc2)c(=O)[nH]c1=O	101.0	0.3	-1.5	98.0	-1.0	0.4	/	/	/
CCC1(CC)C(=N)N(C)C(=O)NC1=O	101.0	-1.9	1.9	106.0	-1.0	-0.6	/	/	/
Cc1ccccc1-c1nc(CS(=O)CC(=O)N2CCC3(CC2)OCCO3)c(C)o1 (stereo not given)	103.0	2.5	2.5	105.0	4.0	-1.2	/	/	/
O=C1NC(=S)NC(=O)C1C/C=C/c1ccccc1	-7.0*[inhibitor]	-6.0	-2.6	91.0	-34.0	0.6	96.0	0.0	104.0
ON1C2CCCCC2N(O)C1c1ccccc1 (stereo not given)	33.0*[inhibitor]	0.6	1.9	22.0*[inhibitor]	-33.0	-3.1	103.0	3.0	103.0
c1ccc(C2N3CCCN23)cc1 (stereo not given)	112.0	-1.6	-8.2	108.0	8.0	-0.9	/	/	/
Cc1[nH]c2ccc(OC(F)(F)F)cc2c1CCNCc1cccc([N+](=O)[O-])c1	148.0*	0.8	-6.9	108.0	25.0*	0.6	170.0	45.0	104.0
COc1ccc2[nH]c(C)c(CCNCc3cccnc3)c2c1	/	2.5	/	/	/	-0.5	/	/	/
Cc1ccc2c(c1)C1CN(C)CCC1N2C(=O)c1ccco1 (stereo not given)	83.0	-1.8	-0.4	71.0*[inhibitor]	-15.0	0.0	107.0	-4.0	100.0
Cc1cc(C=O)c(C)n1C1CC1	100.0	-3.2	3.6	104.0	-4.0	-1.4	/	/	/
O=S(=O)(c1ccc(Cl)cc1)N1CCCCC1c1cccnc1 (stereo not given)	117.0	5.0	2.7	130.0*	1.0	-3.3	98.0	-1.0	103.0
